Data reported in paper PMC7540589 (Chemmedchem, 2020).

Experiment: Thermal and radiochemical stability during 68Ga-radiolabeling
Format: physicochemical
Conditions: elevated temperature of 99 °C
In short: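 Precursor (20 nmol in water) was added to 376.6–461.0 MBq ⁶⁸Ga³⁺ from ⁶⁸Ge/⁶⁸Ga generator fractioned elution with 0.1 M HCl. The mixture was titrated to pH 3.5–4.0 with 1.25 M sodium acetate and heated at 99 °C for 10 min. Reaction mixtures were analysed by analytical radio-HPLC.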

With “Ac[D‐Cys^29,Lys(DOTA)^31,Cys^34]NPY29‐36 [Compound 4]” the “thermal stability of precursor” value was “stable”.
